Assay [1] has as its target T1, Fatty-acid amide hydrolase 1 (Rattus norvegicus) (UniProt P97612).
T1 sequence (whole entry): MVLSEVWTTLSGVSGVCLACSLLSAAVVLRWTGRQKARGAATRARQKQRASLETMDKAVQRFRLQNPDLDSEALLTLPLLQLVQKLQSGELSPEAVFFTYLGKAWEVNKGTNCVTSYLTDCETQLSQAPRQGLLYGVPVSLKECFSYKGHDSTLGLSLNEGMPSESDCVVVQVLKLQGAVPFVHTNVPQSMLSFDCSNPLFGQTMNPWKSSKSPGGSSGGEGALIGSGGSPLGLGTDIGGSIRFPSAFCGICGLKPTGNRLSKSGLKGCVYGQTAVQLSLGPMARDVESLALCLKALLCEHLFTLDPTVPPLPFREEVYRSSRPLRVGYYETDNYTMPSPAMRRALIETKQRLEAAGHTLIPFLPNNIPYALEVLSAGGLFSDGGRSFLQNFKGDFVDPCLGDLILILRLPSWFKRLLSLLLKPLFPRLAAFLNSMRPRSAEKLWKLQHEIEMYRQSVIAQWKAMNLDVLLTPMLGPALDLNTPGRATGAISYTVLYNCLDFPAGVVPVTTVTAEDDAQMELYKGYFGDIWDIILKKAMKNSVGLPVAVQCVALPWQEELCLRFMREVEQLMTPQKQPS
Kind of assay: Inhibition of FAAH in Wistar rat cerebral membrane at 0.1 uM by liquid scintillation counting. Type of assay: cell membranes. A digest of the protocol:
(§1)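 Rat brain homogenate (10,000g supernatant from male Wistar forebrain, 8 weeks old), 18 µg protein, preincubated with inhibitor in DMSO (≤5% v/v) for 10 min at 37 °C in 0.1 M potassium phosphate pH 7.4 with 0.5% fatty-acid-free BSA. Then 2 µM AEA carrying [ethanolamine-1-3H]AEA is added for 10 min at 37 °C. The reaction is stopped with ethyl acetate and aqueous [3H]ethanolamine is counted. IC50 comes from a variable-slope sigmoidal fit, three experiments in duplicate; single-point values are the mean of two experiments in duplicate.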

For a further assay, the target named is T2, Monoglyceride lipase (Rattus norvegicus, UniProt Q8R431).
T2 sequence (Q8R431 whole entry): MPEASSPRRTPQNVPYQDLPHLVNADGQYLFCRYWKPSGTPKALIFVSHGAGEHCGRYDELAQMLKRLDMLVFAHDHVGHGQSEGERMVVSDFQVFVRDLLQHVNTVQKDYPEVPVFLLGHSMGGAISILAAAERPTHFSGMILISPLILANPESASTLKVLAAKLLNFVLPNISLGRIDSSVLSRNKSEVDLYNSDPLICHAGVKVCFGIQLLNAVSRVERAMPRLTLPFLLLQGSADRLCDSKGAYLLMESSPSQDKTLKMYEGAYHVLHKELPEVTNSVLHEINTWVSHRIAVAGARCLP
Description: Inhibition of MGL in Wistar rat cerebral membrane by HPLC. The assay is classed as cell membranes. A digest of the protocol:
(§2)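 Incubation is 90 min at 25 °C with 5 µg protein, 50 µM 2-AG, 100 mM NaCl and 5 mM MgCl2. The reaction is stopped with acidified acetonitrile (pH 3.0). 2-AG, 1(3)-AG and arachidonic acid are quantified by reversed-phase HPLC with UV at 211 nm. IC50 comes from a variable-slope fit, three experiments in duplicate; percentages are the mean of two in duplicate.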

For assay [2], the target named is T3, Fatty-acid amide hydrolase 1 (Rattus norvegicus, UniProt P97612).
T3 sequence (P97612 whole entry): T1 sequence (whole entry)
Description: Inhibition of FAAH in Wistar rat cerebral membrane by liquid scintillation counting. Type of assay: cell membranes. A digest of the protocol:
as §1

Assay [3] has as its target T4, Monoglyceride lipase (Rattus norvegicus) (UniProt Q8R431).
T4 sequence (whole entry): T2 sequence (Q8R431 whole entry)
Description: Inhibition of MGL in Wistar rat cerebral membrane assessed as residual activity at 1 mM by HPLC; values are per cent of control.

Assay [4] concerns the target T4, Monoglyceride lipase (Rattus norvegicus). Kind of assay: Inhibition of MGL in Wistar rat cerebral membrane at 100 uM by HPLC. Type of assay: cell membranes. In a few lines:
as §2

This is an account of results in ChEMBL document CHEMBL1152901, “The synthesis and biological evaluation of para-substituted phenolic N-alkyl carbamates as endocannabinoid hydrolyzing enzyme inhibitors” (Eur J Med Chem, 2009).

Active and inactive are the calls of the source. The calls are words filed in the database; no cut-off is given here.

As for `CCCCNC(=O)Oc1ccc(OC)cc1`, in assay [1], the inhibition (commonly the change of the read-out against control, counted positive when it falls) turned out to be 5%.

With `O=C(NCc1ccccc1)Oc1ccc(C2=NCCS2)cc1`, the half-maximal inhibitory concentration (IC50) (usually the concentration at which inhibition is half-maximal) on Monoglyceride lipase turned out to be 42000 nM; in assay [2], 290 nM.

On to `O=C(NC1CCCCC1)Oc1ccc(C2=NCCS2)cc1`, for which the figures for the IC50 (on Monoglyceride lipase; in assay [2]) were 27000 nM and 100 nM, respectively.

On to `Cc1ccc(CNC(=O)Oc2ccc(C3=NCCS3)cc2)cc1`, for which the half-maximal inhibitory concentration (IC50) was 94000 nM against Monoglyceride lipase and 280 nM in assay [2].

With `CCNC(=O)Oc1ccc(C2=NCCS2)cc1`, the values for the half-inhibitory concentration (IC50) (on Monoglyceride lipase; in assay [2]) were 102000 nM and 15000 nM, respectively. Moreover, the residual activity (as a rule, the signal under treatment as a percentage of the control signal) in assay [3] was 12%.

In turn, `CCCCCCCCCCCCNC(=O)Oc1ccccc1` gave an inhibition in assay [4] of 36%.

Compound `CCCCNC(=O)Oc1ccc(C(=O)OC)cc1` displayed an inhibition in assay [1] of 35%.

For the compound `CCCCNC(=O)Oc1ccccc1-c1csnn1`, in assay [1], the inhibition entry is “inactive”.

For `CCCCCCNC(=O)Oc1ccc(C(=O)OC)cc1C`, half-maximal inhibition in assay [2] (IC50) required 55 nM.

On to `O=C(NCCc1ccccc1)Oc1ccc(C2=NCCS2)cc1`, for which the concentration for half-maximal inhibition (IC50) on Monoglyceride lipase was 28000 nM; in assay [2], 38 nM.

As for `O=C(NC1CCCC1)Oc1ccc(C2=NCCS2)cc1`, the half-maximal inhibitory concentration (IC50) amounted to 11000 nM against Monoglyceride lipase and 130 nM in assay [2].

Regarding `Cc1ccccc1CNC(=O)Oc1ccc(C2=NCCS2)cc1`, the results for the IC50 (on Monoglyceride lipase; in assay [2]) were 46000 nM and 62 nM, respectively.

At Monoglyceride lipase, `CCCCCCCCCCCCNC(=O)Oc1ccc(C(=O)OC)cc1` yielded a half-maximal inhibitory concentration (IC50) of 2800 nM.

The compound `CCCCNC(=O)Oc1ccc(C#N)cc1` yielded an inhibition in assay [1] of 25%.

Compound `O=C(NC1CCCC1)Oc1ccc(-c2csnn2)cc1` returned an IC50 in assay [2] of 20 nM.

The compound `O=C(NCc1ccccc1)Oc1ccc(-c2csnn2)cc1` had an IC50 in assay [2] of 44 nM. For the same compound, in assay [3], the residual activity came to 22%.

In turn, `CCCCNC(=O)Oc1cccc(-c2csnn2)c1` had an IC50 in assay [2] of 6.9 nM.

As for `O=C(NC1CCCC1)Oc1ccc(C2=NCCO2)cc1`, the IC50 at Monoglyceride lipase was found to be 11000 nM; in assay [2] it was 100 nM. Also, in assay [3], the residual activity amounted to 21%.

In the case of `O=C(NC1CCCCC1)Oc1ccc([N+](=O)[O-])cc1`, the 50% inhibitory concentration (IC50) against Monoglyceride lipase was determined as 19000 nM. The same compound had an inhibition in assay [1] of 25%.

As to `COC(=O)c1ccc(OC(=O)NC2CCCCC2)cc1`, half-maximal inhibition against Monoglyceride lipase (IC50) was put at 14000 nM. The inhibition in assay [1] came out at 41%.

In assay [2], `CCCCCCCCCCCCNC(=O)Oc1ccc(C2=NCCS2)cc1` returned an IC50 of 6.3 nM.

As for `Cc1ccc(CNC(=O)Oc2ccc(C3=NCCO3)cc2)cc1`, the figures for the IC50 (against Monoglyceride lipase; in assay [2]) were 125000 nM and 180 nM, respectively. Further, the residual activity in assay [3] came to 6%.

In assay [1], `CCCCCCNC(=O)Oc1ccc(C)cc1` showed an inhibition of 27%.

As to `CCCNC(=O)Oc1ccc(C2=NCCS2)cc1`, the half-maximal inhibitory concentration (IC50) against Monoglyceride lipase is 46000 nM; in assay [2], 1700 nM. For the same compound, in assay [3], the residual activity is 6%.

Compound `CCCCNC(=O)Oc1ccc([N+](=O)[O-])cc1` returned an inhibition in assay [1] of 16%.

On to `Cc1ccccc1CNC(=O)Oc1ccc(C2=NCCO2)cc1`, for which the concentration for half-maximal inhibition (IC50) on Monoglyceride lipase worked out at 35000 nM; in assay [2], 34 nM. Besides, in assay [3], the residual activity was determined as 12%.

`CCCCCCNC(=O)Oc1ccc(C(=O)OC)cc1I` returned an IC50 in assay [2] of 24 nM.

`CCCCCCNC(=O)Oc1ccc(C2=NCCS2)cc1`: inhibition in assay [2] was half-maximal at 8.2 nM (IC50).

Turning to `CCCCCCNC(=O)Oc1ccc(Br)cc1`, the residual activity in assay [3] came to 16%.

Turning to `CCCCCCNC(=O)Oc1ccc(-c2csnn2)cc1`, the IC50 on Monoglyceride lipase stood at 11000 nM; in assay [2], 19 nM.

`CCCCNC(=O)Oc1ccc(C2=NCCO2)cc1`: the half-maximal inhibitory concentration (IC50) against Monoglyceride lipase is 34000 nM; in assay [2], 120 nM.

Take `COc1ccc(CNC(=O)Oc2ccc(C3=NCCS3)cc2)cc1`: the results for the half-maximal inhibitory concentration (IC50) (at Monoglyceride lipase; in assay [2]) were 46000 nM and 320 nM, respectively. Also, in assay [3], the residual activity was 21%.

As for `CCCCCCNC(=O)Oc1ccc(C(=O)OC)cc1`, inhibition on Monoglyceride lipase was half-maximal at 35000 nM (IC50).

Turning to `CCCCCCNC(=O)Oc1ccc(C(=O)OC)cc1OC`, in assay [2], the 50% inhibitory concentration (IC50) worked out at 5.5 nM.

For the compound `CCCCCCNC(=O)Oc1ccccc1`, in assay [4], the inhibition amounted to 41%.

`CCCCCCNC(=O)Oc1c(C(C)(C)C)cc(C(=O)OC)cc1C(C)(C)C` registered an inhibition in assay [1] of 4%.
